pIC50: −log10 of the molar value. Active and inactive are the calls of the source. No cut-off for these calls is given here.
What was measured:
Aurora kinase B [1] = molecular target: T1, Aurora kinase B (Homo sapiens, UniProt Q96GD4); assay: Inhibition of Aurora B (unknown origin) using FAM-labelled peptide as substrate pretreated for 10 mins followed by substrate addition and measured after 60 mins by fluorescence assay
In short: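 Kinase IC50 values are the mean of at least two independent experiments; selectivity is the Aurora A/B ratio of these IC50s.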

K562 = assay: Antiproliferative activity against human K562 cells after 48 hrs by CCK8 assay; type: functional, cell-based; settings: Homo sapiens, K562, 48 h; read-out: IC50
Aurora kinase B [2] = molecular target: T1, Aurora kinase B; assay: Inhibition of Aurora B in human 293T cells assessed as reduction in histone H3 phosphorylation at Ser10 residue at 1 to 2 uM after 24 hrs by Western blot analysis; type: cell-based
In short: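 293T cells treated 24 h with increasing doses or 0.1% DMSO control; lysates probed by Western blot for p-Aurora A (Thr288) and p-histone H3 (Ser10), with GAPDH as loading control.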

MDA-MB-231 [3] = assay: Cell cycle arrest in human MDA-MB-231 cells assessed as accumulation of cells with 4N/8N DNA content after 24 hrs by propidium iodide staining based flow cytometry; type: functional
In short: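 MDA-MB-231 cells exposed to test compound at indicated doses, MLN8237, or 0.1% DMSO control for 24 h; cell-cycle distribution, including G2/M and 4N/8N populations, read by flow cytometry.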

MDA-MB-231 [4] = assay: Induction of apoptosis in human MDA-MB-231 cells assessed as annexin-V positive cells at 5 uM after 48 hrs by Annexin-V-FITC/propidium iodide staining based flow cytometry (reference value: 15.46 +/- 1.18%); type: functional
MDA-MB-231 [5] = assay: Antitumor activity against human MDA-MB-231 cells xenografted in BALB/c athymic nude mouse assessed as reduction in tumor size at 30 mg/kg, ig administered every 2 days for 18 days; type: functional, organism-based
In short: (§1)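 Nude mice with established MDA-MB-231 xenografts dosed intragastrically every 2 days for 18 days; vehicle control group; n=4 per group. Tumor volume estimated over time and compared by two-way repeated-measures ANOVA; dissected tumors weighed at end. Data as mean ±SD.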

MDA-MB-231 [6] = assay: Antitumor activity against human MDA-MB-231 cells xenografted in BALB/c athymic nude mouse assessed as tumor growth inhibition at 30 mg/kg, ig administered every 2 days for 18 days relative to control; type: functional; settings: MDA-MB-231, po, read-out: TGI; in short: as §1
Mus musculus [7] = assay: Toxicity in BALB/c athymic nude mouse xenografted with human MDA-MB-231 cells assessed as body weight loss at 30 mg/kg, ig administered every 2 days for 18 days measured during compound dosing; type: organism-based; settings: in vivo, po
In short: (§2)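 Xenograft-bearing nude mice dosed intragastrically every 2 days for 18 days; body weight tracked throughout. After treatment ended, liver, lung, kidney and spleen weighed in untreated, vehicle and dosed groups; unpaired two-tailed t-test; mean ±SD, n=4.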

Mus musculus [8] = assay: Toxicity in BALB/c athymic nude mouse xenografted with human MDA-MB-231 cells assessed as effect on liver weight at 30 mg/kg, ig administered every 2 days for 18 days measured post last dose; type: organism-based; settings: in vivo, po; in short: as §2
Mus musculus [9] = assay: Toxicity in BALB/c athymic nude mouse xenografted with human MDA-MB-231 cells assessed as effect on lung weight at 30 mg/kg, ig administered every 2 days for 18 days measured post last dose; type: organism-based; settings: in vivo, po; in short: as §2
Mus musculus [10] = assay: Toxicity in BALB/c athymic nude mouse xenografted with human MDA-MB-231 cells assessed as effect on HGB level at 30 mg/kg, ig administered every 2 days for 18 days measured post last dose; type: organism-based; settings: in vivo, po
In short: (§3)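 After the 18-day intragastric course (every 2 days), blood cell counts taken from untreated, vehicle and dosed mice; groups compared by unpaired two-tailed t-test; mean ±SD, n=4.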

Mus musculus [11] = assay: Toxicity in BALB/c athymic nude mouse xenografted with human MDA-MB-231 cells assessed as effect on RDW-CV level at 30 mg/kg, ig administered every 2 days for 18 days measured post last dose; type: organism-based; settings: in vivo, po; in short: as §3
Mus musculus [12] = assay: Toxicity in BALB/c athymic nude mouse xenografted with human MDA-MB-231 cells assessed as effect on MCV level at 30 mg/kg, ig administered every 2 days for 18 days measured post last dose; type: organism-based; settings: in vivo, po; in short: as §3
Mus musculus [13] = assay: Toxicity in BALB/c athymic nude mouse xenografted with human MDA-MB-231 cells assessed as effect on MCHC level at 30 mg/kg, ig administered every 2 days for 18 days measured post last dose; type: organism-based; settings: in vivo, po; in short: as §3
[14] = molecular target: Voltage-gated inwardly rectifying potassium channel KCNH2 (Homo sapiens, UniProt Q12809); assay: Inhibition of human ERG expressed in CHO cells at -80 mV holding potential by whole-cell patch clamp method; type: cell-based
Sequence of Voltage-gated inwardly rectifying potassium channel KCNH2 (Q12809 whole entry): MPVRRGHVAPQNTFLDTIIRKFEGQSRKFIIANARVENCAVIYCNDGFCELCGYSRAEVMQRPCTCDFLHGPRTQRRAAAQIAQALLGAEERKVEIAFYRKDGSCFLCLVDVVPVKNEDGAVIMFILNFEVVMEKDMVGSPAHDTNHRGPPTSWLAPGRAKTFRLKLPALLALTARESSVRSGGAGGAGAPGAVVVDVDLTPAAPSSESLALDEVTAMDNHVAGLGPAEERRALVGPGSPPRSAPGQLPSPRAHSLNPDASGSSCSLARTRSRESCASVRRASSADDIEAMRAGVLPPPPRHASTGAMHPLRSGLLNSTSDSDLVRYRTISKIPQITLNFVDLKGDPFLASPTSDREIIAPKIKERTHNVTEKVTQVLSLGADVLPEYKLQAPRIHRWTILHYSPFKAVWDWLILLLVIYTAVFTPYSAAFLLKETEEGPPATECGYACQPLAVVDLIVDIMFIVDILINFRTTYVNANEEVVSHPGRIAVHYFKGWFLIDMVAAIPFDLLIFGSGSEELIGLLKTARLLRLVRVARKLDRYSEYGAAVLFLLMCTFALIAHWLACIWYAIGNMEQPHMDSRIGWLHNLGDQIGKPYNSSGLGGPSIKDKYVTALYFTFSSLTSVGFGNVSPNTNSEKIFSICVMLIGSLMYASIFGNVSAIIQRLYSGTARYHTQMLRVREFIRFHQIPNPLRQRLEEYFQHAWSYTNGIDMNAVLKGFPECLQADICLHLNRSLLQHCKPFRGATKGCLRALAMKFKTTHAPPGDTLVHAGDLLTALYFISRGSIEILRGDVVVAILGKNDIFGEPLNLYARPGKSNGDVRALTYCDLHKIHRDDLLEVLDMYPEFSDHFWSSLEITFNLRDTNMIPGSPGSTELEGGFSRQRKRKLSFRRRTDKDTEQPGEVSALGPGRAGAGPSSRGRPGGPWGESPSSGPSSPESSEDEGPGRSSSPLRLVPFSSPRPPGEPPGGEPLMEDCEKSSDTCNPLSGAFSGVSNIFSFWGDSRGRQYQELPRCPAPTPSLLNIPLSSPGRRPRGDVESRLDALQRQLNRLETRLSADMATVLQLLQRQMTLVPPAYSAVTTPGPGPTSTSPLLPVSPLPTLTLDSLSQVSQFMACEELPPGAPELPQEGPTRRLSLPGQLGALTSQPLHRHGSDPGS

T1 sequence (Q96GD4 whole entry): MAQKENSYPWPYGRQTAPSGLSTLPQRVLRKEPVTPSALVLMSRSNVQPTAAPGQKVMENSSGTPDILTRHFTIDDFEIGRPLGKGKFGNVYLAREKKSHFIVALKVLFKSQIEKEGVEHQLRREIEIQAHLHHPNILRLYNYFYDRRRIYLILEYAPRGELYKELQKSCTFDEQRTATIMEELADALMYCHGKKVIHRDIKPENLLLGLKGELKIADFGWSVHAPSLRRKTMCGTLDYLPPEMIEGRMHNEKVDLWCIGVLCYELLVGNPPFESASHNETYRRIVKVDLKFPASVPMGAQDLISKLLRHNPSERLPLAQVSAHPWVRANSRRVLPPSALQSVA

pIC50 (Aurora kinase B [1]): 5.60
pIC50 (K562): 5.96
inhibition (INH) (Aurora kinase B [2]): Not Active
SMILES: CCOC(=O)C1CCN(c2ccc3c(Nc4cc(C)[nH]n4)nc(-c4ccccc4)nc3c2)CC1
Activity (MDA-MB-231 [3]): Dose-dependent effect
Activity (MDA-MB-231 [4]): 47.1%
Activity (MDA-MB-231 [5]): Active
inhibition in vivo at 30 mg/kg (MDA-MB-231 [6]): 45%
Activity (Mus musculus [7]): Non-Toxic
Activity (Mus musculus [8]): Non-Toxic
Activity (Mus musculus [9]): Non-Toxic
Activity (Mus musculus [10]): Non-Toxic
Activity (Mus musculus [11]): Non-Toxic
Activity (Mus musculus [12]): Non-Toxic
Activity (Mus musculus [13]): Non-Toxic
pIC50 [14]: < 5.00

— ChEMBL document CHEMBL4270643, “Structure-based drug design: Synthesis and biological evaluation of quinazolin-4-amine derivatives as selective Aurora A kinase inhibitors” (Eur J Med Chem, 2018)
